Source: ChEMBL document CHEMBL1212693, “Dorsomorphin inhibits BMP signals required for embryogenesis and iron metabolism” (Nat Chem Biol, 2008)
Activity calls are given as the source filed them. The rule behind the calls is not given here.

Columns and labels:
[1] = organism: Mus musculus; assay: Inhibition of BMPR1-mediated Smad-1 phosphorylation in BMP4-stimulated mouse PASMC at 4 uM treated 30 mins before BMP4 challenge measured after 30 mins by immunoblot analysis
How it was run: (§1)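 PASMCs (wild-type or BMPR-II–deficient) were kept 24 h in RPMI with 0.5% FCS, preincubated 30 min with compound or vehicle, then stimulated 30 min with recombinant BMP (10 ng ml−1). Extracts in SDS-lysis buffer were immunoblotted for phospho-SMAD1/5/8, with total SMAD1 and α-tubulin as loading controls. Bands were quantitated by phosphorimager.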

[2] = organism: Mus musculus; assay: Inhibition of BMPR1-mediated Smad-5 phosphorylation in BMP4-stimulated mouse PASMC at 4 uM treated 30 mins before BMP4 challenge measured after 30 mins by immunoblot analysis
How it was run: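 Wild-type mouse PASMCs were kept in RPMI with 0.5% FCS for 24 h. They were preincubated with compound or vehicle for 30 min, then stimulated for 30 min with recombinant BMP2, BMP4, BMP6 or BMP7 at 10 ng ml−1. Lysates in SDS buffer were immunoblotted with anti-phospho-SMAD1/5/8. Total SMAD1 and α-tubulin served as loading controls, and bands were quantified by phosphorimager.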

[3] = organism: Mus musculus; assay: Inhibition of activin receptor-mediated Smad-2 phosphorylation in activin-stimulated mouse PASMC at => 10 uM treated 30 mins before activin challenge measured after 30 mins by immunoblot analysis
How it was run: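 PASMCs serum-starved 24 h (0.5% FCS RPMI) were pretreated 30 min with compound at 0.1–20 µM or vehicle. They were then stimulated 30 min with recombinant TGF-β1 or activin A. Phospho-SMAD2 was detected by immunoblot of SDS lysates, and phosphorimager quantification was used.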

[4] = organism: Mus musculus; assay: Inhibition of BMPR1-mediated Smad-8 phosphorylation in BMP2-stimulated mouse BMPR2 deficient PASMC at 4 uM treated 30 mins before BMP2 measured after 30 mins by immunoblot analysis
[5] = organism: Mus musculus; assay: Inhibition of BMPR1-mediated Smad-1 phosphorylation in BMP4-stimulated mouse BMPR2 deficient PASMC at 4 uM treated 30 mins before BMP4 challenge measured after 30 mins by immunoblot analysis; how it was run: as §1
[6] = organism: Mus musculus; assay: Inhibition of BMPR1-mediated Smad-8 phosphorylation in BMP4-stimulated mouse BMPR2 deficient PASMC at 4 uM treated 30 mins before BMP4 measured after 30 mins by immunoblot analysis
[7] = organism: Mus musculus; assay: Inhibition of BMPR1-mediated Smad-8 phosphorylation in BMP6-stimulated mouse BMPR2 deficient PASMC at 4 uM treated 30 mins before BMP6 measured after 30 mins by immunoblot analysis
[8] = organism: Mus musculus; assay: Inhibition of BMPR1-mediated Smad-1 phosphorylation in BMP7-stimulated mouse BMPR2 deficient PASMC at 4 uM treated 30 mins before BMP7 challenge measured after 30 mins by immunoblot analysis; how it was run: as §1
[9] = organism: Mus musculus; assay: Inhibition of ALK2-mediated Smad-8 phosphorylation in BMPR2 deficient mouse PASMC at 10 uM by immunoblot analysis
How it was run: (§2)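 BMPR-II–deficient mouse PASMCs (RPMI, 10% FBS) transiently transfected with constitutively active ALK2, ALK3 or ALK6 cDNA, or plasmid-only control. Incubated with or without compound (10 µM). Extracts lysed in SDS buffer, run on SDS-PAGE and immunoblotted for phospho-SMAD1/5/8; quantitated by phosphorimager.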

[10] = organism: Mus musculus; assay: Inhibition of ALK6-mediated Smad-8 phosphorylation in BMPR2 deficient mouse PASMC at 10 uM by immunoblot analysis; how it was run: as §2
[11] = system: C2C12; assay: Inhibition of BMPR1-mediated osteoblast differentiation in BMP4-stimulated mouse C2C12 cells assessed as decrease in alkaline phosphatase level at 4 uM by spectrophotometry; type: cell-based
How it was run: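 C2C12 cells were seeded at 2,000 per well in DMEM with 2% FBS and treated in quadruplicate with BMP4 or BMP6 plus compound or vehicle. After 5 d, cells were lysed in TBS with 1% Triton X-100. Lysates were incubated 1 h with p-nitrophenylphosphate and alkaline phosphatase was read as absorbance at 405 nm. Cell count was measured by CyQuant in parallel wells.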

[12] = system: C2C12; assay: Cytotoxicity against mouse C2C12 cells at 4 uM by Cell Titer Glo assay; type: cell-based; conditions: c2c12, 4 µM
How it was run: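 C2C12 cells seeded at 2,000 cells/well in DMEM with 2% FBS and treated in quadruplicate with BMP ligands plus compound or vehicle. Viability measured by Cell-titer Glo after 5 d culture, using replicate wells treated identically to those for alkaline phosphatase.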

[13] = organism: Danio rerio; assay: Toxicity in zebrafish assessed as morphological changes at 1 to 4 uM treated at 24 hrs post-fertilization measured on day 10 post-fertilization; type: organism-based; conditions: in vivo
How it was run: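 WT zebrafish embryos were raised in E3 containing phenylthiourea and exposed from 1 d.p.f. to compound (1–4 µM) or DMSO. From 5 d.p.f. larvae were fed 1 h every other day, with medium renewed after each feeding. At 10 d.p.f. they were calcein-stained and checked by brightfield microscopy for gross morphology and function.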

[14] = organism: Danio rerio; assay: Inhibition of BMPR1 in zebrafish assessed as severity of embryonic axis dorsalization at 10 uM treated at 2 to 4 hrs post-fertilization measured at 48 hrs; parameters: scale not given: the % may be the effect or the level left
[15] = organism: Danio rerio; assay: Inhibition of BMPR1 in zebrafish assessed as penetrance of normal embryonic axis dorsalization at 10 uM treated at 2 to 6 hrs post-fertilization measured at 48 hrs; parameters: scale not given: the % may be the effect or the level left
[16] = organism: Danio rerio; assay: Inhibition of BMPR1 in zebrafish assessed as penetrance of mild embryonic axis dorsalization at 10 uM treated at 6 to 8 hrs post-fertilization measured at 48 hrs; parameters: scale not given: the % may be the effect or the level left
How it was run: (§3)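 Compound added at the stated times and concentrations. Gross morphology scored visually at up to 48 h.p.f. for dorsalization of the embryonic axis.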

[17] = organism: Danio rerio; assay: Inhibition of BMPR1 in zebrafish assessed as severity of embryonic axis dorsalization at 10 uM treated at 6 to 8 hrs post-fertilization measured at 48 hrs; parameters: scale not given: the % may be the effect or the level left
[18] = organism: Danio rerio; assay: Inhibition of BMPR1 in zebrafish assessed as severity of embryonic axis dorsalization at 0.2 uM treated at 3 hrs post-fertilization measured at 48 hrs; parameters: scale not given: the % may be the effect or the level left
[19] = organism: Danio rerio; assay: Inhibition of BMPR1 in zebrafish assessed as penetrance of moderate embryonic axis dorsalization at 1 uM treated at 3 hrs post-fertilization measured at 48 hrs; parameters: scale not given: the % may be the effect or the level left; how it was run: as §3
[20] = organism: Danio rerio; assay: Inhibition of BMPR1 in zebrafish assessed as severity of embryonic axis dorsalization at 10 uM treated at 3 hrs post-fertilization measured at 48 hrs; parameters: scale not given: the % may be the effect or the level left
[21] = organism: Danio rerio; assay: Inhibition of BMPR1 in zebrafish assessed as increase in egr2b expression at 10 uM treated at 12 hrs post-fertilization measured at 48 hrs
[22] = organism: Danio rerio; assay: Inhibition of BMPR1 in zebrafish assessed as penetrance of normal embryonic axis dorsalization at 10 uM treated continuously from 4 hrs post-fertilization measured after 48 hrs; parameters: scale not given: the % may be the effect or the level left
[23] = organism: Danio rerio; assay: Inhibition of BMPR1 in zebrafish assessed as penetrance of moderate embryonic axis dorsalization at 10 uM treated continuously from 2 hrs post-fertilization measured after 48 hrs; parameters: scale not given: the % may be the effect or the level left; how it was run: as §3
[24] = organism: Danio rerio; assay: Inhibition of BMPR1 in zebrafish assessed as severity of embryonic axis dorsalization at 10 uM treated continuously from 6 hrs post-fertilization measured at 48 hrs; parameters: scale not given: the % may be the effect or the level left
[25] = organism: Danio rerio; assay: Inhibition of BMPR1 in zebrafish assessed as severity of embryonic axis dorsalization at 10 uM treated continuously from 8 hrs post-fertilization measured at 48 hrs; parameters: scale not given: the % may be the effect or the level left

c1cc(-c2cnn3cc(-c4ccc(OCCN5CCCCC5)cc4)cnc23)ccn1 [DORSOMORPHIN]
inhibition [1]: Active | inhibition [2]: Active | inhibition [3]: Active | inhibition [4]: Active | inhibition [5]: Active | inhibition [6]: Active | inhibition [7]: Active | inhibition [8]: Active | inhibition [9]: Active | inhibition [10]: Active | inhibition [11]: Active | Activity [12]: Non-toxic | Activity [13]: Non-toxic | Activity [14]: 0% | Activity [15]: 0% | Activity [16]: 95% | Activity [17]: 0% | Activity [18]: 0% | Activity [19]: 0% | Activity [20]: 100% | Activity [21]: Active | Activity [22]: 0% | Activity [23]: 0% | Activity [24]: 0% | Activity [25]: 0%
